Experimental data published in ChEMBL document CHEMBL2086296, “Synthesis of novel quinoline-2-one based chalcones of potential anti-tumor activity” (Eur J Med Chem, 2012).

Tests used:
MOLT-4 [1] = assay: (§1) Cytotoxicity against human MOLT4 cells after 24 hrs by SRB assay; assay type: functional; conditions: MOLT-4, 24 h
In short: (§2)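 NCI 60-line screen. Cells in RPMI 1640 with 5% FBS and 2 mM L-glutamine, seeded at 5,000–40,000 cells/well by doubling time, then incubated 24 h at 37 °C, 5% CO2 before dosing. Time-zero plates fixed with TCA at drug addition. DMSO stocks diluted in medium with gentamicin to five concentrations, […]. Protein read by SRB staining. GI50, TGI and LC50 derived relative to control and time-zero.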

HOP-62 [2] = assay: (§3) Cytotoxicity against human HOP62 cells after 24 hrs by SRB assay; assay type: functional; conditions: HOP-62, 24 h; in short: as §2
HOP-92 [3] = assay: (§4) Cytotoxicity against human HOP92 cells after 24 hrs by SRB assay; assay type: functional; conditions: HOP-92, 24 h; in short: as §2
HCT-15 [4] = assay: (§5) Cytotoxicity against human HCT15 cells after 24 hrs by SRB assay; assay type: functional; conditions: HCT-15, 24 h; in short: as §2
SW-620 = assay: Cytotoxicity against human SW620 cells after 24 hrs by SRB assay; assay type: functional; conditions: SW-620, 24 h
In short: (§6)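 NCI 60-cell screen. Cells are grown in RPMI 1640 with 5% FBS and 2 mM L-glutamine and seeded at 5,000–40,000 cells/well according to doubling time. They are preincubated 24 h at 37 °C in 5% CO2, and Tz plates are TCA-fixed at drug addition. Drug stock is in DMSO, diluted in medium with gentamicin, and tested at five concentrations (100, 10, 1.0, 0.1, […]). Protein is read by SRB staining. GI50, TGI and LC50 are derived relative to time-zero and control wells.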

HCC 2998 [5] = assay: (§7) Cytotoxicity against human HCC2998 cells after 24 hrs by SRB assay; assay type: functional; conditions: HCC 2998, 24 h; in short: as §2
SF-295 = assay: Cytotoxicity against human SF295 cells after 24 hrs by SRB assay; assay type: functional; conditions: SF-295, 24 h; in short: as §2
SF-539 = assay: Cytotoxicity against human SF539 cells after 24 hrs by SRB assay; assay type: functional; conditions: SF-539, 24 h; in short: as §2
U-251 = assay: Cytotoxicity against human U251 cells after 24 hrs by SRB assay; assay type: functional; conditions: U-251, 24 h; in short: as §6
UACC-257 = assay: Cytotoxicity against human UACC257 cells after 24 hrs by SRB assay; assay type: functional; conditions: UACC-257, 24 h; in short: as §6
SK-MEL-2 = assay: Cytotoxicity against human SK-MEL-2 cells after 24 hrs by SRB assay; assay type: functional; conditions: SK-MEL-2, 24 h; in short: as §2
SK-MEL-28 = assay: Cytotoxicity against human SK-MEL-28 cells after 24 hrs by SRB assay; assay type: functional; conditions: SK-MEL-28, 24 h; in short: as §2
CAKI-1 [6] = assay: (§8) Cytotoxicity against human CAKI-1 cells after 24 hrs by SRB assay; assay type: functional; conditions: CAKI-1, 24 h; in short: as §2
TK-10 [7] = assay: (§9) Cytotoxicity against human TK10 cells after 24 hrs by SRB assay; assay type: functional; conditions: TK-10, 24 h; in short: as §6
RPMI-8226 = assay: Cytotoxicity against human RPMI8226 cells after 24 hrs by SRB assay; assay type: cell-based; conditions: rpmi-8226, 24 h
In short: (§10)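 NCI 60-cell screen. Cells grown in RPMI 1640 with 5% FBS and 2 mM L-glutamine, seeded at 5,000–40,000 cells/well, preincubated 24 h at 37 °C in 5% CO2. Drug stock in DMSO, diluted in medium with gentamicin; five final concentrations, 100, 10, 1.0, 0.1 and […]. Time-zero plates were TCA-fixed. Protein read by SRB staining; GI50, TGI and LC50 taken relative to time-zero.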

MOLT-4 [8] = assay: as §1; assay type: cell-based; conditions: molt-4, 24 h; in short: as §10
HOP-62 [9] = assay: as §3; assay type: cell-based; conditions: hop-62, 24 h; in short: as §10
NCI-H23 = assay: Cytotoxicity against human NCI-H23 cells after 24 hrs by SRB assay; assay type: cell-based; conditions: nci-h23, 24 h; in short: as §10
NCI-H522 = assay: Cytotoxicity against human NCI-H522 cells after 24 hrs by SRB assay; assay type: cell-based; conditions: nci-h522, 24 h; in short: as §10
HOP-92 [10] = assay: as §4; assay type: cell-based; conditions: hop-92, 24 h; in short: as §10
HCT-116 = assay: Cytotoxicity against human HCT116 cells after 24 hrs by SRB assay; assay type: cell-based; conditions: hct-116, 24 h; in short: as §10
HCT-15 [11] = assay: as §5; assay type: cell-based; conditions: hct-15, 24 h; in short: as §10
KM12 = assay: Cytotoxicity against human KM12 cells after 24 hrs by SRB assay; assay type: cell-based; conditions: km12, 24 h; in short: as §10
HCC 2998 [12] = assay: as §7; assay type: cell-based; conditions: hcc 2998, 24 h; in short: as §10
SF-268 = assay: Cytotoxicity against human SF268 cells after 24 hrs by SRB assay; assay type: cell-based; conditions: sf-268, 24 h; in short: as §10
SNB-19 = assay: Cytotoxicity against human SNB19 cells after 24 hrs by SRB assay; assay type: cell-based; conditions: snb-19, 24 h
In short: (§11)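 NCI 60-cell-line screen: cells grown in RPMI 1640 with 5% FBS and 2 mM L-glutamine, seeded at 5,000–40,000 cells/well by doubling time, and preincubated 24 h at 37 °C in 5% CO2. Time-zero plates were TCA-fixed. DMSO stocks were diluted in medium with gentamicin to five concentrations (100, 10, 1.0, 0.1, […]). Protein was read by SRB, and GI50, TGI and LC50 were derived against time-zero.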

NCI/ADR-RES = assay: Cytotoxicity against human NCI/ADR-RES cells after 24 hrs by SRB assay; assay type: cell-based; in short: as §10
OVCAR-8 = assay: Cytotoxicity against human OVCAR8 cells after 24 hrs by SRB assay; assay type: cell-based; conditions: ovcar-8, 24 h; in short: as §10
CAKI-1 [13] = assay: as §8; assay type: cell-based; conditions: caki-1, 24 h; in short: as §10
TK-10 [14] = assay: as §9; assay type: cell-based; conditions: tk-10, 24 h; in short: as §11
786-0 = assay: Cytotoxicity against human 786-0 cells after 24 hrs by SRB assay; assay type: cell-based; conditions: 786-0, 24 h; in short: as §10
MCF7 = assay: Cytotoxicity against human MCF7 cells after 24 hrs by SRB assay; assay type: cell-based; conditions: mcf7, 24 h; in short: as §10
BT-549 = assay: Cytotoxicity against human BT549 cells after 24 hrs by SRB assay; assay type: cell-based; conditions: bt-549, 24 h; in short: as §10
T47D = assay: Cytotoxicity against human T47D cells after 24 hrs by SRB assay; assay type: cell-based; in short: as §11
OVCAR-5 [15] = assay: (§12) Cytotoxicity against human OVCAR5 cells after 24 hrs by SRB assay; assay type: functional; conditions: OVCAR-5, 24 h; in short: as §2
[16] = Cytotoxicity against human Hs 578T cells after 24 hrs by SRB assay; assay type: functional; in short: as §2
HT-29 = assay: Cytotoxicity against human HT-29 cells after 24 hrs by SRB assay; assay type: cell-based; conditions: ht-29, 24 h; in short: as §10
SNB-75 = assay: Cytotoxicity against human SNB75 cells after 24 hrs by SRB assay; assay type: cell-based; conditions: snb-75, 24 h; in short: as §11
OVCAR-5 [17] = assay: as §12; assay type: cell-based; conditions: ovcar-5, 24 h; in short: as §10

O=C(/C=C/c1cc2ccccc2[nH]c1=O)/C=C/c1cc2ccccc2[nH]c1=O
GI50 (MOLT-4 [1]): 2.27 µM
TGI (MOLT-4 [1]): > 100 µM
GI50 (HOP-62 [2]): 3.65 µM
TGI (HOP-62 [2]): > 100 µM
GI50 (HOP-92 [3]): > 100 µM
TGI (HOP-92 [3]): > 100 µM
GI50 (HCT-15 [4]): 2.02 µM
TGI (HCT-15 [4]): > 100 µM
GI50 (SW-620): 1 µM
TGI (SW-620): 3.92 µM
GI50 (HCC 2998 [5]): 0.839 µM
TGI (HCC 2998 [5]): 2.22 µM
GI50 (SF-295): 2.64 µM
GI50 (SF-539): 2.13 µM
TGI (SF-539): > 100 µM
GI50 (U-251): 0.372 µM
TGI (U-251): 2.1 µM
GI50 (UACC-257): 1.98 µM
TGI (UACC-257): 4.79 µM
GI50 (SK-MEL-2): > 100 µM
TGI (SK-MEL-2): > 100 µM
GI50 (SK-MEL-28): 4.96 µM
TGI (SK-MEL-28): > 100 µM
GI50 (CAKI-1 [6]): 2.36 µM
TGI (CAKI-1 [6]): > 100 µM
GI50 (TK-10 [7]): 4.6 µM
TGI (TK-10 [7]): > 100 µM
LC50 (RPMI-8226): > 100 µM
LC50 (MOLT-4 [8]): > 100 µM
LC50 (HOP-62 [9]): > 100 µM
LC50 (NCI-H23): > 100 µM
LC50 (NCI-H522): > 100 µM
LC50 (HOP-92 [10]): > 100 µM
LC50 (HCT-116): > 100 µM
LC50 (HCT-15 [11]): > 100 µM
LC50 (KM12): 5.12 µM
LC50 (HCC 2998 [12]): 5.25 µM
LC50 (SF-268): > 100 µM
LC50 (SNB-19): > 100 µM
LC50 (NCI/ADR-RES): > 100 µM
LC50 (OVCAR-8): > 100 µM
LC50 (CAKI-1 [13]): > 100 µM
LC50 (TK-10 [14]): > 100 µM
LC50 (786-0): > 100 µM
LC50 (MCF7): > 100 µM
LC50 (BT-549): > 100 µM
LC50 (T47D): > 100 µM

O=C(/C=C/c1cc2ccccc2[nH]c1=O)c1ccc(O)cc1
GI50 (MOLT-4 [1]): 3.04 µM
TGI (MOLT-4 [1]): 9.91 µM
GI50 (HOP-62 [2]): 2.62 µM
TGI (HOP-62 [2]): 8.17 µM
GI50 (HOP-92 [3]): 3.26 µM
TGI (HOP-92 [3]): 23.2 µM
GI50 (HCT-15 [4]): 2.71 µM
TGI (HCT-15 [4]): 12.8 µM
GI50 (SW-620): 1.89 µM
TGI (SW-620): 4.45 µM
GI50 (HCC 2998 [5]): 4.13 µM
TGI (HCC 2998 [5]): 22.3 µM
GI50 (SF-295): 7.04 µM
TGI (SF-295): 44 µM
GI50 (SF-539): 2.55 µM
TGI (SF-539): 8.64 µM
GI50 (U-251): 2.6 µM
TGI (U-251): 10.9 µM
GI50 (UACC-257): 3.87 µM
TGI (UACC-257): 16 µM
GI50 (SK-MEL-2): 4.13 µM
TGI (SK-MEL-2): 13.6 µM
GI50 (SK-MEL-28): 5.11 µM
TGI (SK-MEL-28): 19.5 µM
GI50 (OVCAR-5 [15]): 3.2 µM
TGI (OVCAR-5 [15]): 12.8 µM
GI50 (CAKI-1 [6]): 4.71 µM
TGI (CAKI-1 [6]): > 100 µM
GI50 (TK-10 [7]): 3.81 µM
TGI (TK-10 [7]): 11.8 µM
GI50 [16]: 6.15 µM
TGI [16]: > 100 µM
LC50 (RPMI-8226): > 100 µM
LC50 (MOLT-4 [8]): > 100 µM
LC50 (HOP-62 [9]): 85.2 µM
LC50 (NCI-H23): > 100 µM
LC50 (NCI-H522): 6.36 µM
LC50 (HOP-92 [10]): > 100 µM
LC50 (HCT-116): 9.91 µM
LC50 (HCT-15 [11]): > 100 µM
LC50 (HT-29): 41.4 µM
LC50 (KM12): 15.4 µM
LC50 (HCC 2998 [12]): 59.6 µM
LC50 (SF-268): > 100 µM
LC50 (SNB-19): 50.6 µM
LC50 (SNB-75): 55 µM
LC50 (NCI/ADR-RES): > 100 µM
LC50 (OVCAR-8): > 100 µM
LC50 (OVCAR-5 [17]): 44.4 µM
LC50 (CAKI-1 [13]): > 100 µM
LC50 (TK-10 [14]): 34.6 µM
LC50 (MCF7): 82.9 µM
LC50 (BT-549): > 100 µM
LC50 (T47D): 79.6 µM
